The source made the active and inactive calls. No cut-off for these calls is given here.
Key:
[1] = system: PBMC; assay: Antiinflammatory activity in human PBMC assessed as reduction in anti-CD3/CD28 antibody-stimulated TNF-alpha expression at 250 nM preincubated for 1 hr followed by anti-CD3/CD28 antibody stimulation measured after 24 hrs in presence of KZR-504 by ELISA; type: functional, cell-based
Method in brief: (§1)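 Healthy-donor PBMC, thawed from cryopreservation, 250 000 cells/well in RPMI 1640/5% FBS. Pretreated 1 h at 37 °C with compound alone or combined (0.1% DMSO final), washed 4 times, then stimulated 24 h with anti-CD3 and anti-CD28 antibodies. TNFα and IFNγ in supernatants by electrochemiluminescent ELISA; expressed relative to DMSO-treated controls (n = 6).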

[2] = Selectivity ratio of IC50 for MECL1 in mouse A20 cells to IC50 for MECL1 in human MOLT4 cells; type: cell-based
[3] = system: Mus musculus; assay: Antiarthritic activity in type 2 collagen antibody/LPS induced Balb/c mouse assessed as reduction in disease burden at 20 mg/kg, iv followed by dosing repeat on day 6, 8, 11, 13 and 15 and co-treated with 5 mg/kg, iv KZR-504 and measured until day 18; type: functional, organism-based
Method in brief: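 CAIA in 7−8 week old female BALB/c mice on breeder chow. Induced with 1.75 mg of a 5-antibody anti-type II collagen cocktail iv on day 0, then 25 μg LPS ip on day 3. Dosed as single iv boluses in 10% (w/v) sulfobutyl ether−β-cyclodextrin/10 mM sodium citrate (pH 3.5); vehicle-treated group included.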

[4] = system: PBMC; assay: Antiinflammatory activity in human PBMC assessed as reduction in anti-CD3/CD28 antibody-stimulated IFN-gamma expression at 125 nM preincubated for 1 hr followed by anti-CD3/CD28 antibody stimulation measured after 24 hrs in presence of KZR-504 by ELISA; type: functional, cell-based; method in brief: as §1
[5] = system: Mus musculus; assay: In vivo inhibition of proteosome beta 5 in Balb/c mouse kidney at 20 mg/kg, iv followed by dosing repeat on day 6, 8, 11, 13 and 15 and co-treated with 5 mg/kg, iv KZR-504 and measured on 1 hr post last dose; type: functional, organism-based
Method in brief: (§2)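 BALB/c mice dosed iv bolus in 10% sulfobutyl ether−β-cyclodextrin/10 mM sodium citrate pH 3.5; tissues taken 1 h after administration. Splenocytes strained and red cells lysed; kidney frozen, then bead-homogenized. Hypotonic lysate (20 mM Tris pH 8, 5 mM EDTA) at 1 mg/mL (spleen) or 5 mg/mL (kidney) run in the ProCISE active-site ELISA. Background-subtracted, protein-normalized activity relative to vehicle animals; n = 3.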

[6] = system: PBMC; assay: Antiinflammatory activity in human PBMC assessed as reduction in LPS-stimulated TNF-alpha expression at 125 nM preincubated for 1 hr followed by LPS stimulation measured after 24 hrs by ELISA; type: functional, cell-based
Method in brief: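 Cryopreserved healthy-donor PBMC in RPMI 1640 with 5% heat-inactivated FBS, 250 000 cells/well. Compound (0.1% DMSO final) for 1 h at 37 °C, 5% CO2, then 4 washes with medium. Stimulated with 1 μg/mL LPS for 24 h; supernatant TNFα, IL-6 and IL-12/23p40 by electrochemiluminescent immunoassay. Mean level relative to DMSO controls, n = 6.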

[7] = system: Mus musculus; assay: In vivo inhibition of LMP7 in Balb/c mouse splenocytes at 20 mg/kg, iv followed by dosing repeat on day 6, 8, 11, 13 and 15 and co-treated with 5 mg/kg, iv KZR-504 and measured on 1 hr post last dose; type: functional, organism-based; method in brief: as §2
[8] = system: Mus musculus; assay: In vivo inhibition of MECL-1 in Balb/c mouse splenocytes at 20 mg/kg, iv followed by dosing repeat on day 6, 8, 11, 13 and 15 and co-treated with 5 mg/kg, iv KZR-504 and measured on 1 hr post last dose; type: functional, organism-based; method in brief: as §2
[9] = target: T1, Proteasome subunit beta type-8 (Homo sapiens) (UniProt P28062); assay: Inhibition of LMP7 in human PBMC at 125 nM by ELISA
T1 sequence (whole entry): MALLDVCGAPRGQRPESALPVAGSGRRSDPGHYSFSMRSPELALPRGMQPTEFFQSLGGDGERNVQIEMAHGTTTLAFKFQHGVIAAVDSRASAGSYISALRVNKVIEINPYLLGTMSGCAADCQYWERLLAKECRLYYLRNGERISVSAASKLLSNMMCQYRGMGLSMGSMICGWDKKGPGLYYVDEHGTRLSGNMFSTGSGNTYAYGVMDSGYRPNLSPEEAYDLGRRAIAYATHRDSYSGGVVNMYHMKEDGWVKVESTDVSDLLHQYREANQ
Method in brief: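 Cryopreserved healthy-donor human PBMC in RPMI 1640 with 5% heat-inactivated FBS, exposed to compound (0.1% DMSO final) for 1 h at 37 °C, 5% CO2, then washed. Subunit-specific active-site occupancy read by ProCISE: biotinylated active-site probe binding, denaturation, streptavidin capture, subunit-specific antibody and HRP chemiluminescence. Signal normalized to protein and expressed relative to DMSO controls.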

[10] = target: T2, Proteasome subunit beta type-9 (Homo sapiens) (UniProt P28065); assay: Inhibition of LMP2 in human PBMC at 125 nM by ELISA
T2 sequence (whole entry): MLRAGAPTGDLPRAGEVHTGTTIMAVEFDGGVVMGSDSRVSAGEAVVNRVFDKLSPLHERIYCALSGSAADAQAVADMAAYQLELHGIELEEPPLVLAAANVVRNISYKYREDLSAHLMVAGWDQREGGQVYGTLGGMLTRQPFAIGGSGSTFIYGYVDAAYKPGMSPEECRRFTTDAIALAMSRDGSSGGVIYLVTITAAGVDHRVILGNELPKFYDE

[11] = target: T2, Proteasome subunit beta type-9 (Homo sapiens); assay: Inhibition of LMP2 in human PBMC at 125 nM in presence of KZR-504 by ELISA

| inhibition [9] | inhibition [10] | inhibition [11] | Structure (SMILES) | Activity [1] | Ratio IC50 [2] | Activity [3] | Activity [4] | inhibition [5] | Activity [6] | inhibition [7] | inhibition [8] |
| --- | --- | --- | --- | --- | --- | --- | --- | --- | --- | --- | --- |
|  |  |  | Cc1ccc(CC[C@H](NC(=O)[C@H](Cc2ccccc2)NC(=O)[C@H](CC(C)C)NC(=O)CN2CCCCCC2)C(=O)[C@@]2(C)CO2)cc1 | inactive | 4 |  |  |  |  |  |  |
| Active | Active | Active | COc1ccc(C[C@H](NC(=O)[C@@H](C)NC(=O)[C@H]2CC[C@H](O)CC2)C(=O)N[C@@H](CC2=CCCC2)C(=O)[C@@]2(C)CO2)cc1 |  |  | Active | Active | Active | inactive | Active | Active |
